This is an account of results in ChEMBL document CHEMBL1154569, “Scalarane and homoscalarane compounds from the nudibranchs Glossodoris sedna and Glossodoris dalli: chemical and biological properties” (J Nat Prod, 2000).

SMILES strings stand for the structures. The source made the active and inactive calls. The rule behind the calls is not given here.

Assay [1] can be described thus: Inhibition of cytosolic PLA2. The gist of the method:
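Measured in RBL-2H3 cells stimulated with ionomycin.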

The test system of the next assay is Gambusia affinis. Nature of the assay: Ichthyotoxicity against Gambusia affinis at 0.1 ppm.

In assay [1], `CC(=O)OC[C@]12CCCC(C)(C)[C@@H]1CC[C@]1(C)[C@@H]2C[C@@H](O)[C@]2(C)[C@@H](C=O)C(C(C)=O)=CC[C@@H]12` yielded a half-inhibitory concentration (IC50) of 18 µM. As to `CC(=O)O[C@@H]1C[C@@H]2[C@@]3(C)CCCC(C)(C)[C@@H]3CC[C@@]2(C)[C@@H]2CC=C3CO[C@@H](O)[C@@H]3[C@@]12C`, the result (in the assay with Gambusia affinis; in assay [1]) was inactive. Turning to `CC(=O)OC[C@]12CCCC(C)(C)[C@@H]1CC[C@]1(C)[C@@H]2C[C@@H](O)[C@]2(C)[C@@H]3C(=CC[C@@H]12)[C@H](C)O[C@H]3O`, the result (in the assay with Gambusia affinis; in assay [1]) was inactive.

On to `C[C@@H]1O[C@@H](O)[C@H]2C1=CC[C@H]1[C@]3(C)CC[C@H]4C(C)(C)CCC[C@]4(C)[C@H]3C[C@@H](O)[C@]21C`, for which the result (in the assay with Gambusia affinis; in assay [1]) was inactive. Regarding `CC(=O)O[C@H]1C[C@@H]2[C@@]3(C)CCCC(C)(C)[C@@H]3CC[C@@]2(C)[C@@H]2CC=C3CO[C@@H](O)[C@@H]3[C@@]12C`, the result (in the assay with Gambusia affinis; in assay [1]) was inactive. With `CC(=O)O[C@H]1C[C@@H]2[C@@]3(C)CCCC(C)(C)[C@@H]3CC[C@@]2(C)[C@@H]2CC=C(C=O)[C@H](C=O)[C@@]12C` [SCALARADIAL], in the assay on Gambusia affinis, the outcome was Active. Also, the concentration for half-maximal inhibition (IC50) in assay [1] stood at 0.6 µM.

Broadly, the IC50 is the concentration needed to halve the response being measured.
